Measurements from ChEMBL document CHEMBL1122744, “2-Chloroethyl (methylsulfonyl)methanesulfonate and related (methylsulfonyl)methanesulfonates. Antineoplastic activity in vivo” (J Med Chem, 1984).

How the values were obtained:
Mus musculus [1] = experiment: Change in weight by day 5, obtained by subtracting treated groups of animals minus control groups of animals at dose 50 mg/kg in exp8; format: functional
Summary of the method: (§1)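 Mice were inoculated ip with 10^6 P388 leukemia cells on day 0 and weighed 19–22 g that day. Compound was given ip once daily on days 1–5, within about 5 min of preparing the solution or suspension, to groups of six (occasionally five). Thirty inoculated untreated mice served as controls. The value is the average weight change of treated mice minus that of controls on day 5.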

Mus musculus [2] = experiment: Change in weight by day 5, obtained by subtracting treated groups of animals minus control groups of animals at dose 75 mg/kg in exp2.; format: functional; summary of the method: as §1
Mus musculus [3] = experiment: Change in weight by day 5, obtained by subtracting treated groups of animals minus control groups of animals at dose 22 mg/kg in exp6; format: functional; summary of the method: as §1
Mus musculus [4] = experiment: Change in weight by day 5, obtained by subtracting treated groups of animals minus control groups of animals at dose 100 mg/kg in exp8; format: functional; summary of the method: as §1
Mus musculus [5] = experiment: Change in weight by day 5, obtained by subtracting treated groups of animals minus control groups of animals at dose 15 mg/kg in exp3.; format: functional; summary of the method: as §1
Mus musculus [6] = experiment: Change in weight by day 5, obtained by subtracting treated groups of animals minus control groups of animals at dose 33 mg/kg in exp6; format: functional; summary of the method: as §1
Mus musculus [7] = experiment: Mortality by day 5 expressed as number of mice died to the total treated at dose 100 mg/kg in exp1; 1/6; format: ADME, organism-based; parameters: dose 100 mg/kg; settings: in vivo
Mus musculus [8] = experiment: Change in weight by day 5, obtained by subtracting treated groups of animals minus control groups of animals at dose 200 mg/kg in exp1.; format: functional; summary of the method: as §1
Mus musculus [9] = experiment: Change in weight by day 5, obtained by subtracting treated groups of animals minus control groups of animals at dose 50 mg/kg in exp1.; format: functional; summary of the method: as §1
Mus musculus [10] = experiment: Median survival time of the treated control groups, in which there are no 30-day survivors at dose 100 mg/kg in exp1; format: functional
Mus musculus [11] = experiment: Mortality by day 5 expressed as number of mice died to the total treated at dose 22 mg/kg in exp3; 0/5; format: ADME, organism-based; parameters: dose 22 mg/kg; settings: in vivo
Mus musculus [12] = experiment: Mortality by day 5 expressed as number of mice died to the total treated at dose 33 mg/kg in exp6; 0/6; format: ADME, organism-based; parameters: dose 33 mg/kg; settings: in vivo
Mus musculus [13] = experiment: Mortality by day 5 expressed as number of mice died to the total treated at dose 50 mg/kg in exp2; 0/5; format: ADME, organism-based; parameters: dose 50 mg/kg; settings: in vivo
Mus musculus [14] = experiment: Mortality by day 5 expressed as number of mice died to the total treated at dose 50 mg/kg in exp4; 0/6; format: ADME, organism-based; parameters: dose 50 mg/kg; settings: in vivo
Mus musculus [15] = experiment: Mortality by day 5 expressed as number of mice died to the total treated at dose 50 mg/kg in exp7; 0/6; format: ADME, organism-based; parameters: dose 50 mg/kg; settings: in vivo
Mus musculus [16] = experiment: Median survival time of the treated control groups, in which there are no 30-day survivors at dose 33 mg/kg in exp3; format: functional
Mus musculus [17] = experiment: Median survival time of the treated control groups, in which there are no 30-day survivors at dose 33 mg/kg in exp7; format: functional
Mus musculus [18] = experiment: Median survival time of the treated control groups, in which there are no 30-day survivors at dose 50 mg/kg in exp1; format: functional
Mus musculus [19] = experiment: Median survival time of the treated control groups, in which there are no 30-day survivors at dose 50 mg/kg in exp2; format: functional
Mus musculus [20] = experiment: Median survival time of the untreated control groups, in which there are no 30-day survivors at dose 50 mg/kg in exp5; format: functional
Mus musculus [21] = experiment: Median survival time of the untreated control groups, in which there are no 30-day survivors at dose 75 mg/kg in exp2; format: functional
Mus musculus [22] = experiment: Median survival time of the untreated control groups, in which there are no 30-day survivors at dose 22 mg/kg in exp7; format: functional
Mus musculus [23] = experiment: Median survival time of the untreated control groups, in which there are no 30-day survivors at dose 33 mg/kg in exp6; format: functional
Mus musculus [24] = experiment: Median survival time of the untreated control groups, in which there are no 30-day survivors at dose 50 mg/kg in exp1; format: functional
Mus musculus [25] = experiment: Median survival time of the treated control groups, in which there are no 30-day survivors at dose 50 mg/kg in exp5; format: functional
Mus musculus [26] = experiment: Median survival time of the untreated control groups, in which there are no 30-day survivors at dose 100 mg/kg in exp8; format: functional
Mus musculus [27] = experiment: Median survival time of the untreated control groups, in which there are no 30-day survivors at dose 15 mg/kg in exp3; format: functional
[28] = Ratio of median survival times for non-survivors at dose 50 mg/kg in exp8; format: functional
[29] = Ratio of median survival times for non-survivors at dose 50 mg/kg in exp6; format: functional
[30] = Ratio of number of 30-day survivors to the total treated mice at dose 50 mg/kg in exp5; 3/6; format: functional
[31] = Ratio of number of 60-day survivors to the total treated mice at dose 50 mg/kg in exp1; 2/6; format: functional
[32] = Ratio of number of 60-day survivors to the total treated mice at dose 50 mg/kg in exp2; 0/5; format: functional
[33] = Ratio of number of 60-day survivors to the total treated mice at dose 50 mg/kg in exp4; 6/6; format: functional
[34] = Ratio of number of 60-day survivors to the total treated mice at dose 50 mg/kg in exp5; 1/6; format: functional
[35] = Ratio of median survival times for non-survivors at dose 15 mg/kg in exp3; format: functional
Summary of the method: (§2)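 Mice were inoculated ip with 10^6 P388 leukemia cells on day 0. Groups of six (occasionally five) were dosed ip qd on days 1–5 with fresh suspensions; 30 mice served as untreated controls. Deaths were recorded daily up to day 60. T/C% compares the median survival of treated non-survivors (<60 days) with the control median. Medians used grouped data when there were no 30-day survivors, otherwise ungrouped data. t = toxic.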

[36] = Ratio of median survival times for non-survivors at dose 200 mg/kg in exp1; t= toxic; format: ADME, organism-based; parameters: dose 200 mg/kg; settings: in vivo; summary of the method: as §2
[37] = Ratio of median survival times for non-survivors at dose 22 mg/kg in exp6; format: functional
[38] = Ratio of median survival times for non-survivors at dose 33 mg/kg in exp6; format: functional
[39] = Ratio of median survival times for non-survivors at dose 33 mg/kg in exp7; format: functional
[40] = Ratio of median survival times for non-survivors at dose 50 mg/kg in exp1; format: functional; parameters: unit: %; summary of the method: as §2

`CS(=O)(=O)CS(=O)(=O)OCCCl` gave a Change in weight (Mus musculus [1]) of -1.6, a Change in weight (Mus musculus [2]) of -4.2 and a Change in weight (Mus musculus [3]) of -1.4. The Change in weight (Mus musculus [4]) was -6, the Change in weight (Mus musculus [5]) was -0.9 and the Change in weight (Mus musculus [6]) was -2.1. It also gave a Mortality (Mus musculus [7]) of 1, a T-C (Mus musculus [8]) of -5 g and a T-C (Mus musculus [9]) of -3.4 g. For the same molecule, the Median survival time (Mus musculus [10]) was 17, the Mortality (Mus musculus [11]) was 0 and the Mortality (Mus musculus [12]) was 0. It also gave a Mortality (Mus musculus [13]) of 0, a Mortality (Mus musculus [14]) of 0 and a Mortality (Mus musculus [15]) of 0. The Median survival time (Mus musculus [16]) was 22, the Median survival time (Mus musculus [17]) was 22.3 and the Median survival time (Mus musculus [18]) was 31.5. For the same molecule, the Median survival time (Mus musculus [19]) was 27, the Median survival time (Mus musculus [20]) was 12 and the Median survival time (Mus musculus [21]) was 11.2. For the same molecule, the Median survival time (Mus musculus [22]) was 10.7, the Median survival time (Mus musculus [23]) was 13 and the Median survival time (Mus musculus [24]) was 11.2. The Median survival time (Mus musculus [25]) was 27, the Median survival time (Mus musculus [26]) was 11 and the Median survival time (Mus musculus [27]) was 11.1. For the same molecule, the Ratio [28] was 273, the Ratio [29] was 335 and the Ratio [30] was 3. For the same molecule, the Ratio [31] was 2, the Ratio [32] was 0 and the Ratio [33] was 6. For the same molecule, the Ratio [34] was 1, the Ratio [35] was 144 and the Ratio [36] was “Toxic”. For the same molecule, the Ratio [37] was 160, the Ratio [38] was 179 and the Ratio [39] was 179. For the same molecule, the Ratio [40] was 281.
